# Published values pooled from the literature.
# Compare with care: the assays were run in different laboratories.
# Target: Cyclin-dependent kinase-like 1 (CDKL1, Homo sapiens, UniProt Q00532)
SMILES,effect on,action,technique,tested at,endpoint,value
Nc1ncnc2occ(-c3ccc(NC(=O)Nc4cc(C(F)(F)F)ccc4F)cc3)c12,cell-free assay,,,20 µM,remaining signal,0.55%
CN1CC(Oc2cnc(C#N)cc2-c2ccn3nc(NC(=O)C4CC4)cc3c2)C1,enzyme activity,inhibitor,,1 µM,inhibition,5%
COc1cc(Cl)c(C(=O)N[C@@H](CN[C@H]2CC[C@@H](N)CC2)Cc2ccc(C#N)cc2)cc1-c1ccc(CN[C@H](C)c2ccc(C)cc2)o1,enzyme activity,inhibitor,,1 µM,remaining activity,101%
NS(=O)(=O)c1cc(NC(=O)C2(c3ccccc3Cl)CC2)ccc1Oc1cccc(Cl)c1,binding,,competition with immobilised ligand,1 µM,remaining binding,99%
Cn1c2c(Cl)c(Cl)ccc2c2cc(N)[nH]c(=O)c21,thermal stability,,DSF,10 µM,ΔTm,0.3 °C
Cc1ccc(C(=O)Nc2ccc(CN3CCN(C)CC3)c(C(F)(F)F)c2)cc1C#Cc1cnc2cccnn12,enzyme activity,,,23.5 nM,remaining activity,85%
CO[C@@H](C)c1c(Nc2ccc([C@@H](N(C)C(=O)C3CCS(=O)(=O)CC3)C(F)(F)F)cc2)cnc2cc(Cl)nn12,cell-free assay,,competition with immobilised ligand,1 µM,remaining binding,74%
CCC1(CC)NC(=O)c2c(c3ccc(Cl)c(Cl)c3n2C)C1C#N (centres unmarked),thermal stability,,DSF,10 µM,ΔTm,0 °C
